Data reported in ChEMBL document CHEMBL3352534, “A prodrug strategy for the oral delivery of a poorly soluble HCV NS5B thumb pocket 1 polymerase inhibitor using self-emulsifying drug delivery systems (SEDDS)” (Bioorg Med Chem Lett, 2015).
Values after ≈ are worked out from the molar mass of the structure shown.

Columns and labels:
[1] = Prodrug conversion in human intestinal microsomes assessed as half life
[2] = (§1) AUC in rat plasma at 10 mg/kg, po using 10.6% PEG400, 5.4% Cremophor EL, 2.6% Labrasol, 1.4% Capmul MCM in water (80%) vehicle; assay type: ADME, organism-based; set-up: dose 10 mg/kg, route oral; settings: plasma
Procedure, shortened: (§2)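 Fasted rats were given a single 10 mg/kg oral dose, with n = 3 per dose and route. Plasma was extracted by solid-phase extraction. Analysis used HPLC with diode-array UV (200–400 nm, peak height at best S/N) or LC/MS. Calibration standards were made in blank plasma, with LOQ 7–14 ng/mL. Parameters came from noncompartmental analysis.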

[3] = tested on: Plasma; assay: Prodrug conversion in human plasma assessed as half life
[4] = Prodrug conversion in simulated intestinal fluid assessed as half life; assay type: ADME; settings: simulated gi fluid
Procedure, shortened: (§3)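 Incubations used 2 µM compound at 37 °C in either SGF (0.2% NaCl/HCl, pH 1.2, pepsin 3.2 mg/mL) or SIF (KH2PO4/NaOH, pH 7.5, pancreatin 10 mg/mL). Samples were quenched 1:2 with acetonitrile/methanol 1:1 and analysed by HPLC. t1/2 = 0.693/first-order disappearance rate.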

[5] = tested on: Rattus norvegicus; assay: AUC in rat plasma assessed as (E)-3-(4-(1-(2-(5-chloropyrimidin-2-yl)-3-cyclopentyl-1-methyl-1H-indole-6-carboxamido)cyclobutanecarboxamido)-2-ethoxyphenyl)acrylic acid at 10 mg/kg, po using 10.6% PEG400, 5.4% Cremophor EL, 2.6% Labrasol, 1.4% Capmul MCM in water (80%) vehicle; assay type: ADME, organism-based; set-up: dose 10 mg/kg, route oral; settings: in vivo; procedure, shortened: as §2
[6] = (§4) AUC in rat plasma at 10 mg/kg, po using 0.5% Methyl cellulose, 0.3% Tween-80, 1% N-methylpyrrolidone in water vehicle; assay type: ADME, organism-based; set-up: dose 10 mg/kg, route oral; settings: plasma; procedure, shortened: as §2
[7] = tested on: Plasma; assay: Prodrug conversion in rat plasma assessed as half life; assay type: ADME, cell-free
Procedure, shortened: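 Rat plasma (from centrifuged whole blood) was incubated with 2 µM compound at 37 °C. Samples were quenched 1:3 with acetonitrile/methanol 1:1, centrifuged and analysed by HPLC-PDA. Half-life was taken as 0.693/first-order rate of loss of the starting compound.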

[8] = tested on: Rattus norvegicus; assay: AUC in rat plasma assessed as (E)-3-(4-(1-(2-(5-chloropyrimidin-2-yl)-3-cyclopentyl-1-methyl-1H-indole-6-carboxamido)cyclobutanecarboxamido)-2-ethoxyphenyl)acrylic acid at 10 mg/kg, po using 0.5% Methyl cellulose, 0.3% Tween-80, 1% N-methylpyrrolidone in water vehicle; assay type: ADME, organism-based; set-up: dose 10 mg/kg, route oral; settings: in vivo; procedure, shortened: as §2
[9] = tested on: Rattus norvegicus; assay: Cmax in rat plasma assessed as (E)-3-(4-(1-(2-(5-chloropyrimidin-2-yl)-3-cyclopentyl-1-methyl-1H-indole-6-carboxamido)cyclobutanecarboxamido)-2-ethoxyphenyl)acrylic acid at 10 mg/kg, po using 10.6% PEG400, 5.4% Cremophor EL, 2.6% Labrasol, 1.4% Capmul MCM in water (80%) vehicle; assay type: ADME, organism-based; set-up: dose 10 mg/kg, route oral; settings: in vivo; procedure, shortened: as §2
[10] = tested on: Liver microsome; assay: Prodrug conversion in human liver microsomes assessed as half life
[11] = Prodrug conversion in simulated gastric fluid assessed as half life; assay type: ADME; settings: simulated gi fluid; procedure, shortened: as §3
[12] = (§5) Cmax in rat plasma at 10 mg/kg, po using 0.5% Methyl cellulose, 0.3% Tween-80, 1% N-methylpyrrolidone in water vehicle; assay type: ADME, organism-based; set-up: dose 10 mg/kg, route oral; settings: plasma; procedure, shortened: as §2
[13] = (§6) Cmax in rat plasma at 10 mg/kg, po using 10.6% PEG400, 5.4% Cremophor EL, 2.6% Labrasol, 1.4% Capmul MCM in water (80%) vehicle; assay type: ADME, organism-based; set-up: dose 10 mg/kg, route oral; settings: plasma; procedure, shortened: as §2
[14] = tested on: Rattus norvegicus; assay: Cmax in rat plasma assessed as (E)-3-(4-(1-(2-(5-chloropyrimidin-2-yl)-3-cyclopentyl-1-methyl-1H-indole-6-carboxamido)cyclobutanecarboxamido)-2-ethoxyphenyl)acrylic acid at 10 mg/kg, po using 0.5% Methyl cellulose, 0.3% Tween-80, 1% N-methylpyrrolidone in water vehicle; assay type: ADME, organism-based; set-up: dose 10 mg/kg, route oral; settings: in vivo; procedure, shortened: as §2
[15] = tested on: Liver microsome; assay: Prodrug conversion in rat liver microsomes assessed as half life
[16] = tested on: Intestine; assay: Prodrug conversion in rat intestinal microsomes assessed as half life
[17] = Dissociation constant, pKa of the compound; assay type: physicochemical
[18] = tested on: Rattus norvegicus; assay: as §1; assay type: ADME, organism-based; set-up: dose 10 mg/kg, route oral; settings: in vivo, BLD = below limit of detection; procedure, shortened: as §2
[19] = Prodrug solubility in solutol; assay type: ADME
[20] = tested on: Rattus norvegicus; assay: as §6; assay type: ADME, organism-based; set-up: dose 10 mg/kg, route oral; settings: in vivo, BLD = below limit of detection; procedure, shortened: as §2
[21] = Prodrug solubility in Labrasol; assay type: ADME
[22] = Prodrug solubility in capmul; assay type: ADME
[23] = Solubility of the compound at pH 6.8; assay type: physicochemical; settings: buffer
[24] = Prodrug solubility in PEG400; assay type: ADME
[25] = tested on: Rattus norvegicus; assay: as §4; assay type: ADME, organism-based; set-up: dose 10 mg/kg, route oral; settings: in vivo, BLD = below limit of detection; procedure, shortened: as §2
[26] = tested on: Rattus norvegicus; assay: as §5; assay type: ADME, organism-based; set-up: dose 10 mg/kg, route oral; settings: in vivo, BLD = below limit of detection; procedure, shortened: as §2

Structure (SMILES) | t1/2 [1] | t1/2 [3] | t1/2 [4] | AUC [5] | t1/2 [7] | Cmax [9] | t1/2 [10] | t1/2 [11] | t1/2 [15] | t1/2 [16] | pKa [17] | AUC [18] | solubility [19] | Cmax [20] | solubility [21] | solubility [22] | solubility [24] | other results
CCOc1cc(NC(=O)C2(NC(=O)c3ccc4c(C5CCCC5)c(-c5ncc(Cl)cn5)n(C)c4c3)CCC2)ccc1/C=C/C(=O)OC | 9.07 h | > 5 h | 6.87 h | 30.7 µM·h | > 5 h | 5200 nM | 12.7 h | 2.5 h | 1.63 h | 1.82 h |  |  |  |  |  |  |  | AUC [2]: 2.6 µM·h; AUC [6]: 0.07 µM·h; AUC [8]: 5.7 µM·h; Cmax [12]: 10 nM; Cmax [13]: 840 nM; Cmax [14]: 510 nM
CCOc1cc(NC(=O)C2(NC(=O)c3ccc4c(C5CCCC5)c(-c5ncc(Cl)cn5)n(C)c4c3)CCC2)ccc1/C=C/C(=O)OCCN1CCCC1 |  |  |  | 6.5 µM·h |  | 1100 nM |  |  |  |  | 7.7 | BLD | < 100 mg/mL | BLD | < 60 mg/mL | < 60 mg/mL |  | 
CCOc1cc(NC(=O)C2(NC(=O)c3ccc4c(C5CCCC5)c(-c5ncc(Cl)cn5)n(C)c4c3)CCC2)ccc1/C=C/C(=O)OCOP(=O)(O)O | 0.467 h |  |  |  |  |  | 0.167 h | 1.3 h | 0.15 h | 0.083 h |  |  |  |  |  |  |  | AUC [6]: 0.09 µM·h; AUC [8]: 14.5 µM·h; Cmax [12]: 50 nM; Cmax [14]: 4200 nM; solubility [23]: 0.14 mg/mL (≈ 0.186 mM)
CCOc1cc(NC(=O)C2(NC(=O)c3ccc4c(C5CCCC5)c(-c5ncc(Cl)cn5)n(C)c4c3)CCC2)ccc1/C=C/C(=O)OCCN(C)C | > 5 h | > 5 h | 6.6 h | 10.1 µM·h | 1.4 h | 1600 nM | 1.5 h | 1.82 h | 0.317 h | 1.47 h | 7.7 | BLD | < 100 mg/mL | BLD | < 100 mg/mL | < 100 mg/mL |  | 
CCOc1cc(NC(=O)C2(NC(=O)c3ccc4c(C5CCCC5)c(-c5ncc(Cl)cn5)n(C)c4c3)CCC2)ccc1/C=C/C(=O)OCC(=O)N1CCN(C)CC1 |  |  |  | 1.5 µM·h |  | 260 nM | 0.35 h |  | 0.15 h |  | 6.6 | BLD | < 100 mg/mL | BLD | < 100 mg/mL | < 100 mg/mL |  | 
CCOc1cc(NC(=O)C2(NC(=O)c3ccc4c(C5CCCC5)c(-c5ncc(Cl)cn5)n(C)c4c3)CCC2)ccc1/C=C/C(=O)OCC(N)=O |  |  |  | 16.7 µM·h |  | 4400 nM | 0.983 h | 0.6 h | 0.383 h |  |  |  | 200 mg/mL (≈ 286 mM) |  | > 200 mg/mL | < 200 mg/mL | > 200 mg/mL | AUC [2]: 0.13 µM·h; Cmax [13]: 40 nM
CCOc1cc(NC(=O)C2(NC(=O)c3ccc4c(C5CCCC5)c(-c5ncc(Cl)cn5)n(C)c4c3)CCC2)ccc1/C=C/C(=O)OCC(=O)NC |  |  |  |  |  |  | 0.567 h |  | 0.5 h |  |  |  | < 200 mg/mL |  | 200 mg/mL (≈ 280 mM) | < 200 mg/mL | > 200 mg/mL | 
CCCN(C)C(=O)COC(=O)/C=C/c1ccc(NC(=O)C2(NC(=O)c3ccc4c(C5CCCC5)c(-c5ncc(Cl)cn5)n(C)c4c3)CCC2)cc1OCC |  |  |  |  |  |  | 0.317 h |  | 0.317 h |  |  |  | < 200 mg/mL |  | < 200 mg/mL | < 200 mg/mL | < 200 mg/mL | 
CCOc1cc(NC(=O)C2(NC(=O)c3ccc4c(C5CCCC5)c(-c5ncc(Cl)cn5)n(C)c4c3)CCC2)ccc1/C=C/C(=O)OCCN1CCOCC1 | 15.2 h | > 5 h | 4.28 h | 35.2 µM·h | 1.6 h | 7200 nM | 0.917 h | 0.333 h | 0.583 h | 3.5 h | 5.7 |  | < 60 mg/mL |  | < 60 mg/mL | < 30 mg/mL |  | AUC [2]: 0.2 µM·h; Cmax [13]: 70 nM
CCOc1cc(NC(=O)C2(NC(=O)c3ccc4c(C5CCCC5)c(-c5ncc(Cl)cn5)n(C)c4c3)CCC2)ccc1/C=C/C(=O)OCCN1CCN(C)CC1 |  |  |  | 7.9 µM·h |  | 1200 nM | 1.85 h |  | 0.217 h |  | 7.7 | BLD | < 100 mg/mL | BLD | < 100 mg/mL |  |  | 
CCOc1cc(NC(=O)C2(NC(=O)c3ccc4c(C5CCCC5)c(-c5ncc(Cl)cn5)n(C)c4c3)CCC2)ccc1/C=C/C(=O)OCC(=O)N1CCCC1 |  |  |  |  |  |  | 1.65 h |  | 1.47 h |  |  |  | 200 mg/mL (≈ 265 mM) |  | 200 mg/mL (≈ 265 mM) | < 200 mg/mL | > 200 mg/mL | 
CCOc1cc(NC(=O)C2(NC(=O)c3ccc4c(C5CCCC5)c(-c5ncc(Cl)cn5)n(C)c4c3)CCC2)ccc1/C=C/C(=O)OCC(=O)N1CCOCC1 | 3.42 h | > 5 h | 3.17 h | 19.3 µM·h | 1.83 h | 4000 nM | 0.8 h | 0.85 h | 0.733 h | 1.27 h |  | BLD | < 15 mg/mL | BLD | < 30 mg/mL | < 15 mg/mL |  | 
CCOc1cc(NC(=O)C2(NC(=O)c3ccc4c(C5CCCC5)c(-c5ncc(Cl)cn5)n(C)c4c3)CCC2)ccc1/C=C/C(=O)OCOP(=O)(O)OC(C)(C)C |  |  |  |  |  |  | 1.48 h |  | 0.13 h |  |  |  |  |  |  |  |  | AUC [25]: BLD; AUC [8]: 0.49 µM·h; Cmax [26]: BLD; Cmax [14]: 80 nM; solubility [23]: 0.781 mg/mL (≈ 0.966 mM)
